Compound activity from PubChem BioAssay.
The list is not random: actives were taken first. Their share in the collection is about 5.7%.
Beta cell apopt: inhibitors of cytokine-induced beta cell apoptosis, primary screen, luminescence; protection from apoptosis, % (test concentration not listed); INS-1E cytokine-induced death, ATP luminescence, 48 h; percent of positive-control rescue, neutral wells zero; actives 0.8% (n = 300,000);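 active = Every replicate reaches about 75%, or at least half do and their mean reaches it too, limit read from the data; inconclusive = At least half of replicates reach the limit but their mean does not; inactive = Under half of replicates reach the limit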;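 note: higher means more ATP so stronger rescue from cytokine killing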
SKKanGAS inh: S. pyogenes SKKanGAS growth inhibitors in kanamycin, primary screen, streptokinase expression inhibitor project, SKKanGAS strain, BacTiter-Glo luminescence; inhibition, % at 7.5 µM; 6 h; actives 1.3% (n = 300,000);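 active = mean replicate score, as percent of positive control median, at least 50; inconclusive = mean below 50 but one replicate at or above 50; inactive = mean and every replicate below 50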;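 note: strain carries kanamycin resistance gene driven by streptokinase promoter and grows in 40 µg/ml kanamycin; loss of luminescence reflects streptokinase promoter inhibition or plain growth inhibition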
T cruzi inh: inhibitors of intracellular T. cruzi growth, primary screen, luminescence, NIH3T3 host cells. T. cruzi beta-gal in NIH3T3, 90 h. inhibition, % (test concentration not listed). actives 1.4% (n = 300,000);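 active = mean inhibition across valid replicates above about 55%, limit read from the data; inconclusive = mean below that limit but half or more replicates reach it; inactive = mean below it, under half of replicates reach it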;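 note: signal also drops with host cell toxicity which is not excluded here; higher percent means less beta-gal luminescence so fewer parasites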
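Material: NIH/3T3 host cells with β-galactosidase reporter T. cruzi; Input: 5,000 host fibroblasts per well; Medium: DMEM, 2% fetal bovine serum; Compound: 50 nL DMSO compound solution per well; Schedule: 3 h host attachment, then at least 90 h co-culture; Detection: luminescent β-galactosidase signal after 60 min lysis.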
Mdm2-MdmX inh: inhibitors of human Mdm2-MdmX association, primary screen, cell-based, luminescence, split luciferase, SaOS-2, uHTS. Protein Mdm4 (Homo sapiens) + E3 ubiquitin-protein ligase Mdm2 (Homo sapiens), …. SaOS-2 split-luciferase Mdm2/MdmX complementation. inhibition, % at 8 µM. actives 3% (n = 330,000);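 active = inhibition of at least 50% at 8 µM in the primary screen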
Target sequence (O15151 whole entry, looked up): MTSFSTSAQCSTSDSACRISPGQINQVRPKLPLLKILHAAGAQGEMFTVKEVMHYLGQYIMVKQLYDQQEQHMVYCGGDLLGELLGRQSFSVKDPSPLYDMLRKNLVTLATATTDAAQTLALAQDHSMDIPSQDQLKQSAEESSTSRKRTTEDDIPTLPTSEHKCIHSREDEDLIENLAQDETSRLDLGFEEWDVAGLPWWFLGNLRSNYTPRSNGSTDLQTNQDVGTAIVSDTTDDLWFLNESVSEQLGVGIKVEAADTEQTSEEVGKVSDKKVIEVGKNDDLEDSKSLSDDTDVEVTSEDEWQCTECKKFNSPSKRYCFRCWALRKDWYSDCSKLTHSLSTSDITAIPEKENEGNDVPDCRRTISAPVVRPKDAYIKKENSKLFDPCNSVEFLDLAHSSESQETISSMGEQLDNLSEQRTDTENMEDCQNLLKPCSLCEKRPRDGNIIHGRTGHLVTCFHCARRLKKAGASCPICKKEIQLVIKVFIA
Target sequence (Q00987 whole entry, looked up): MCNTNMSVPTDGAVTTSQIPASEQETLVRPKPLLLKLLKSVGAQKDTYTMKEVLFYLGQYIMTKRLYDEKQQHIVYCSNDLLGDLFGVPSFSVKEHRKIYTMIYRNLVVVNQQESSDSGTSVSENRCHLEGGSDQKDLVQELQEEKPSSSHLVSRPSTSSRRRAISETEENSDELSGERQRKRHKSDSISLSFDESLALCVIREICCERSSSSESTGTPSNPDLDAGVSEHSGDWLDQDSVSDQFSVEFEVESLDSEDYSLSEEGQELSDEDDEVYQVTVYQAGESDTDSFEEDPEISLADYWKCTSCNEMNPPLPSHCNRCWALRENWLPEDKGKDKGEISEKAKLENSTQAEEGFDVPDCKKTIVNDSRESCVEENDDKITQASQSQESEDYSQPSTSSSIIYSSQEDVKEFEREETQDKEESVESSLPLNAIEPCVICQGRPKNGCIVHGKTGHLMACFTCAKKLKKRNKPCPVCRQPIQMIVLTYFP
Calb FLC: C. albicans growth inhibition with fluconazole, primary screen, CaCi-2 strain, Alamar Blue fluorescence; C. albicans CaCi-2 (fluconazole-resistant clinical isolate) + fluconazole, 48 h; actives 0.57% (n = 300,000); growth inhibition, % (test concentration not listed);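 active = growth inhibition above about 58% in most replicates, limit read from the data, passing the limit was not always enough; inconclusive = exactly half the replicates above a set limit; inactive = most replicates below a set limit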;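 note: all wells also contain fluconazole at 8 µg/ml as a sub-toxic cotreatment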
CSC inhib: cancer stem cell viability inhibitors, primary screen, luminescence; inhibition, % at 7.5 µM; cancer stem cell-like cells viability; actives 1.1% (n = 300,000); in the data active = inhibition above about 75%; inconclusive = no clear call, values can overlap the other calls; tested in HMLE shEcad cells
Large screens that a line does not name were inactive.

COC(=O)[C@H](Cc1ccccc1)NC(=O)Cn1cnc2c(OCc3ccccc3)ncnc21	none (no result: SKKanGAS inh, T cruzi inh, Calb FLC)
COc1ccc(NC(C)=O)c(C)c1	none
CCOc1ccc(S(=O)(=O)N(CC(=O)N/N=C/c2ccc(-c3ccc([N+](=O)[O-])cc3)o2)c2ccccc2)cc1	none
CCCN(CC(=O)Nc1ccc(F)c(F)c1F)C(=O)c1cc([N+](=O)[O-])ccc1N1CCOCC1	none
CC(OC(=O)c1ccc(S(=O)(=O)NCc2ccco2)cc1)C(=O)Nc1ccccc1 (stereo not given)	none (no result: SKKanGAS inh, T cruzi inh, Calb FLC)
C=C(C)COc1ccc(-c2nc(N)nc(C(F)(F)F)c2-c2ccc(OC)cc2)c(O)c1	T cruzi inh 56.0
CCCCSc1nc2sc3c(c2c(=O)n1-c1ccc(C)cc1)CCN(C)C3	Beta cell apopt 134, T cruzi inh inconclusive
CCC(=O)c1ccc(N2CCN(C(=O)c3cccs3)CC2)c(F)c1	none
CCOC(=O)N1CCN(S(=O)(=O)N2CCCC(C(=O)NCCCN3CCCCC3)C2)CC1 (stereo not given)	none
CC(=O)N1CCN(CC(=O)NC(=O)Nc2ccc3c(c2)OCCO3)CC1	none
NS(=O)(=O)c1ccc(CCNCc2cccnc2)cc1	none
CC1CCc2c(sc3nc(CN4CCOCC4)nc(Sc4ccccc4)c23)C1 (stereo not given)	CSC inhib 84
CCCn1c(=O)c(C(=O)Nc2ncccc2C)c(O)c2ccccc21	SKKanGAS inh 54.6 (no result: CSC inhib)
Cc1cccc(C)c1NC(=S)N/N=C/c1ccc(OCCC(C)C)cc1	SKKanGAS inh 67, T cruzi inh 63 (no result: Beta cell apopt)
Cc1ccccc1C(=O)O[C@H]1[C@H](Cc2ccccc2)NS(=O)(=O)[C@H]2CC3C=C[C@]12O3	none (no result: SKKanGAS inh, T cruzi inh, Calb FLC)
Cc1ccc(NC(=O)CSc2nnc(-c3cccnc3)n2-c2ccc(C)cc2)cc1	none
CCn1c(CNC(=O)c2cccc(C)c2)nnc1SCC(=O)N1CCOCC1	none
Clc1nc(-c2ccccc2)c2ccccc2n1	none
CCCCCCCCCC(=O)NNC(=O)c1c(O)c2ccccc2n(CCC)c1=O	SKKanGAS inh 100.6
O=C(CSc1nnc(CNC(=O)c2ccccc2F)o1)NC1CCCC1	none
O=C1CCN(S(=O)(=O)c2cc(C(F)(F)F)ccc2Cl)CC1	none (no result: SKKanGAS inh, T cruzi inh, Calb FLC)
O=C(Nc1ccnn1C1CCN(C(=O)c2cccc(Cl)c2)CC1)C1CC1	none
CCCCCCSc1cccc(-c2nc3ccc(C)cn3c2NCc2ccccc2)c1	CSC inhib 80.2
O=[N+]([O-])c1cccc(-c2cn3nc(-c4ccccc4)c(-c4ccccc4)nc3n2)c1	Beta cell apopt 98
O=C(Nc1cc(Sc2nc3ccccc3s2)cc([N+](=O)[O-])c1)c1ccccc1F	T cruzi inh 65.4
CCN(CC(=O)NCc1ccc(F)cc1)C(=O)/C=C/c1cc(OC)ccc1OC	none (no result: Beta cell apopt, CSC inhib)
CC1CC1C(=O)Nc1nc(-c2ccccn2)cs1 (stereo not given)	SKKanGAS inh 85.1
OCCN(CCO)c1ccc2ccccc2c1	none
COc1ccc(NC(=O)c2cc(-c3ccccc3O)n[nH]2)cc1Cl	none
O=C(CCN1C(=O)/C(=C/c2cccs2)SC1=S)Nc1ccc(C(=O)O)cc1	none (no result: CSC inhib)
CN1CC2([N+](=O)[O-])CC=C(OCCO)C([N+](=O)[O-])(C1)C2 (stereo not given)	Calb FLC 113.4
Clc1ccc(Oc2ccccc2)c2ncccc12	none
Cc1nnc(NC(=O)CSc2ncnc3c2cnn3-c2ccccc2C)s1	Calb FLC 85
CCCOC(=O)c1ccc(Oc2cn[nH]c2-c2ccc(OC)cc2O)cc1	SKKanGAS inh 59.1, CSC inhib 103.7
Cc1ccccc1CN1C(=O)c2ccccc2S1(=O)=O	none (no result: CSC inhib)
O=C(C[C@@H]1C/C=C\C[C@H](Cc2ccc(F)cc2)C(=O)OC[C@H]2CCCN2C1=O)N[C@H](CO)Cc1ccccc1	none (no result: SKKanGAS inh, T cruzi inh, Calb FLC, CSC inhib)
CSc1cccc(NC(=O)COC(=O)C2CCN(S(=O)(=O)c3ccccc3)CC2)c1	none (no result: SKKanGAS inh, T cruzi inh, Calb FLC)
CCN(CC)CCNC(=O)c1nn(-c2ccc(C)cc2)c(=O)c2c1c1ccccc1n2C	T cruzi inh 60.3
Cc1cccc(NC(=O)Nc2ccncc2)c1	T cruzi inh 65
c1ccc(NC2=NCCN2CCC2CCCC2)cc1	none
COCC1=C(C(=O)OC(C)OC(=O)OC(C)C)N2C(=O)[C@@H](NC(=O)/C(=N\OC)c3csc(N)n3)[C@H]2SC1 (stereo not given in full)	SKKanGAS inh 101.8 (no result: Calb FLC)
Cc1cc(S(=O)(=O)NCCCN2CCOCC2)ccc1Br	none (no result: SKKanGAS inh, T cruzi inh, Calb FLC, CSC inhib)
O=[N+]([O-])c1ccc(/C=N/NC(=S)Nc2ccccc2)o1	none
Cc1cc(C)c(NC(=O)COC(=O)c2nc3nccc(C)n3n2)c(Cl)c1	none (no result: SKKanGAS inh, T cruzi inh, Calb FLC)
O=C(Nc1ccc(Cl)cc1)N[C@@H]1c2c(ccc3ccccc23)OC[C@@H]1CO	SKKanGAS inh 60
C=C(C)COc1ccc(-c2[nH]ncc2Oc2ccccc2OC)c(O)c1	none
Cc1nnc(SC(C)C(=O)N(C)C2CCCCC2)n1N (stereo not given)	none (no result: SKKanGAS inh, T cruzi inh, Calb FLC, CSC inhib)
CC1=CC(=O)O[C@@H]1[C@@]1(C)C[C@H]2OC(=O)C[C@H]3[C@@H](C)C(=O)C(O)=C1[C@@]23CO	none
O=C(Nc1ccccc1-c1nnc(SCc2ccccc2)o1)c1ccccc1	none
CC(=O)c1ccc2c(c1)Nc1ccccc1S2	none
CCCn1c(=O)c(C(=O)NCCc2ccc(OC)cc2)c(O)c2ccccc21	none
O=C(CCCn1cnc([N+](=O)[O-])n1)Nc1ccc(Cl)cc1Cl	T cruzi inh 58
Cc1ccc(CN2CCN(/N=C/c3ccc(Cl)c([N+](=O)[O-])c3)CC2)cc1	T cruzi inh 61.9 (no result: Beta cell apopt)
O=C(c1ccc(F)cc1)c1cc2ccc(O)cc2oc1=O	SKKanGAS inh 65.4
CCn1c(=O)c2cc(C(=O)N(C)c3ccccc3F)sc2c2ccccc21	T cruzi inh 69
C=C(C)COc1ccc(-c2nc(N)ncc2Oc2ccc(OC)cc2)c(O)c1	SKKanGAS inh 58.0
O=[N+]([O-])c1cccc(/C=N/Nc2nc(N3CCCCC3)nc(N3CCCCC3)n2)c1	SKKanGAS inh 52
CC1CC/C(=C\c2ccc3c(c2)OCO3)C(=O)/C1=C/c1ccc2c(c1)OCO2 (stereo not given)	CSC inhib 81
Cc1cccc(NC(=O)/C=C/c2ccc([N+](=O)[O-])s2)c1	Beta cell apopt 99.2, T cruzi inh 58.6, CSC inhib 107.1 (no result: Mdm2-MdmX inh)
